Source: PubChem BioAssay
Rev-erbA mod: modulators of human Rev-erb alpha DNA binding | activity, % at 10 µM | Rev-erbα–FITC-DNA binding, fluorescence polarization, 90 min | P20393 | 370,000 tested, 0.79% active;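 active means activity above about 14%, limit read from the data; passing the limit was not always enough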;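 further: 0% = DMSO wells with 35 nM protein and 100% = DMSO wells with 750 nM protein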
Target sequence (P20393 whole entry, looked up): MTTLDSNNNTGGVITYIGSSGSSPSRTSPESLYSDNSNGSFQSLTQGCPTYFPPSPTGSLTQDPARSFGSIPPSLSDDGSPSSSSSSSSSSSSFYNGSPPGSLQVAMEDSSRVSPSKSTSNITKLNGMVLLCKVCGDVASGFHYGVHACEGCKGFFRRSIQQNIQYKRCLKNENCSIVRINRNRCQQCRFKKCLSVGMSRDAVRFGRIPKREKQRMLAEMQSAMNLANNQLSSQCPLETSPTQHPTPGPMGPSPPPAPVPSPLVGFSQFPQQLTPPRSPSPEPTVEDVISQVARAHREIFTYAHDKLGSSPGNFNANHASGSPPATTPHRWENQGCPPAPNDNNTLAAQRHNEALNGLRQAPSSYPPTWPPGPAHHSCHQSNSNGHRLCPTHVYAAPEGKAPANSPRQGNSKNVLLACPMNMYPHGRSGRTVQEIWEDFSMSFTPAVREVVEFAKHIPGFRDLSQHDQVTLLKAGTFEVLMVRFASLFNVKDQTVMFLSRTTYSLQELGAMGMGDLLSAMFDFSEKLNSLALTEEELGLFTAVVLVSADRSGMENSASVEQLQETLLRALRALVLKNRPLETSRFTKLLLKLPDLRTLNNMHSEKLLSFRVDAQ
PKA-R1A activ: activates the PKA-R1A holoenzyme complex; 340,000 tested, 0.083% active; activation, % at 11.4 µM; P00514+P68181; PKA-R1A dissociation, Cy5-IP20 fluorescence polarization; scaled: DMSO 0%, 113 µM cGMP 100%; AID 504707;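 active means percent activation above the mean of all tested compounds plus 3 SD, cut at about 19% in these data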;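 further: higher means more PKAc released from R1A so a rise in polarization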
PKA-R2B act: PKA-R2B complex activation; P22694+P31323; PKA-R2B holoenzyme dissociation, Cy5-IP20 fluorescence polarization; R2B truncated from residue 108, S112A mutant; 0% DMSO only, 100% 113 µM cGMP; activation, % at 11.4 µM; 340,000 tested, 0.079% active;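 active means activation above a cutoff set at the mean over all compounds plus 3 SD, cut at about 18% in these data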;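 further: higher means more holoenzyme dissociation and a rise in polarization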
PG9 Ab binder: PG9 antibody binding by small molecule. TR-FRET gp120-PG9 antibody binding. 360,000 tested, 0.43% active. AID 624416. inhibition, % at 6.7 µM; in the data active means inhibition above about 8.5%
NR2E3 ag-1: agonists of human NR2E3 nuclear receptor | inhibition of corepressor binding, % at 3.98 µM | 360,000 tested, 0.35% active | CHO-S Gal4-NCOR/VP16-NR2E3 two-hybrid, luciferase | AID 602229 | Q9Y5X4;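 active means inhibition above the mean of all tested compounds plus 3 SD, cut at about 70% in these data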;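 further: 0% = DMSO with NR2E3 transfected cells and 100% = cells lacking NR2E3 construct; higher means lower luciferase signal from less NR2E3 corepressor binding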
NR2E3 ag-2: agonists of human nuclear receptor NR2E3; Q9Y5X4; GST-NR2E3/biotin-RetCOR TR-FRET, 1536-well; inhibition of corepressor binding, % at 4.78 µM; 320,000 tested, 0.12% active;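 active means percent inhibition above the cutoff of mean plus 3 SD of all tested compounds, set per screening campaign, cut at about 20% in these data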;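 further: 0% = DMSO wells and 100% = biotin wells as full block of FRET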
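Format: 1536-well format; test system: GST-NR2E3 and biotin-RetCOR proteins; read-out basis: percent inhibition of TR-FRET ratio; timing: 5 h incubation at 4 °C; detection: time-resolved FRET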
NR2E3 ag conf: confirmation of human NR2E3 agonists. shares compounds with NR2E3 ag-1. CHO-S mammalian two-hybrid NR2E3-NCOR, luciferase luminescence. inhibition, % at 3.98 µM. 2,300 tested, 51% active;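 active means average inhibition above a cutoff equal to the mean inhibition of all tested compounds plus one SD, cut at about 70% in these data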;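 further: 0% = DMSO in NR2E3 cells and 100% = DMSO in cells lacking NR2E3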
VP16 counter: counter-screen for NR2E3 agonists: GAL4-VP16 reporter inhibitors; shares compounds with NR2E3 ag-1; CHO-S GAL4-VP16 luciferase reporter, luminescence; inhibition, % at 3.98 µM; 2,300 tested, 29% active; AID 624379;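 active means mean inhibition above a cutoff equal to the average over all tested compounds plus one standard deviation, cut at about 70% in these data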;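 further: luciferase from a UAS reporter driven by GAL4-VP16 transactivation; 0% = DMSO with VP16-transfected cells and 100% = DMSO with cells lacking VP16; higher means less reporter light so more repression of VP16 activity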
* hit, by the source's call; x = not tested or not shown. Compounds with a hit are over-represented: about 1.6% of the library has one in this group of screens.

SMILES	Rev-erbA mod	PKA-R1A activ	PKA-R2B act	PG9 Ab binder	NR2E3 ag-1	NR2E3 ag-2	NR2E3 ag conf	VP16 counter
C=C1C2CCC(C2)C1(C)C (configuration not stated)	-1	x	x	x	x	x	x	x
CCC(=O)N1CCc2cc(Br)c(S(=O)(=O)N3CCC(C(=O)NCCCOC(C)C)CC3)cc21	0	x	x	x	x	x	x	x
Cc1cc2ccccn2c1C(=O)c1cccc([N+](=O)[O-])c1	0	8	5	-1	-17	0	x	x
O=C1CC2c3cc(Br)ccc3CCN2C(=O)CN1Cc1ccccc1 (configuration not stated)	3	x	x	1	x	x	x	x
CCC(=O)Oc1ccc2c(c1)CCC1C2CC[C@@]2(C)C1CC[C@@H]2OC(=O)CC (some centres not stated)	-3	x	x	x	x	x	x	x
CN1CCc2cc3c(c4c2[C@H]1[C@H](O)c1ccccc1-4)OCO3	-3	2	6	-2	-59	2	x	x
CCOC(=O)N1CCC(NC(=O)CSCc2nc(-c3ccc(OC)cc3)oc2C)CC1	-4	-2	1	-3	13	-1	x	x
FC(F)(F)c1cnc(NNC(=S)Nc2ccc(Cl)cc2)c(Cl)c1	3	-12	-2	1	70*	1	94*	77*
Cc1sc2ncn(CCn3cnc4sc(C)c(C)c4c3=O)c(=O)c2c1C	-4	-2	7	1	55	3	68	52
O=C(O)CSc1nc2c(c(C(F)(F)F)n1)CCc1ccccc1-2	3	-5	-3	-3	12	4	x	x
C[C@H]1COc2cc(Br)ccc2S(=O)(=O)N1Cc1cn(Cc2ccc(C(F)(F)F)cc2)nn1	-3	x	x	x	x	x	x	x
CCC(O)C1CCN(C(=O)c2cc(COc3ccc4ncccc4c3)on2)CC1 (configuration not stated)	2	x	x	-1	78*	3	96*	85*
Cc1ccccc1NC(=O)CSc1nc2c(c(-c3ccco3)c1C#N)CCCC2	15	-11	-3	x	-10	1	x	x
CN(C)S(=O)(=O)c1cccc(NC(=O)CNc2cccc(S(=O)(=O)N3CCCCC3)c2)c1	-1	-2	-2	-1	-7	x	x	x
CCc1ccc(-c2cc(C)no2)cc1S(=O)(=O)N1CCN(c2cc(C)ccc2C)CC1	3	-3	-4	2	-25	1	x	x
COC(=O)[C@]12C[C@H](CC(=O)NCc3cccs3)C(=O)N(CCC3=CCCCC3)C1=C[C@H](C(C)C)O[C@@H]2C1CC1	1	x	x	x	x	x	x	x
CN(CC(=O)NCc1ccc(F)cc1)CC(=O)Nc1ccc(Cl)c(C(F)(F)F)c1	4	-5	-5	0	94*	1	53	49
O=C(CSc1nnc(-c2cccnc2)n1-c1ccc(Cl)cc1)Nc1ccccc1-c1ccccc1	-3	x	x	x	x	x	x	x
CSc1ccc(-c2nc(CSCC(=O)NC3CC3)c(C)o2)cc1	2	2	-8	0	100*	4	85*	84*
Cc1cc(CSc2nc(C)cc(=O)[nH]2)c2ncccc2c1	-2	7	-6	-2	86*	-3	94*	72*
CC(C)CNC(=O)C1(N2C(=O)c3ccccc3C2=O)CCCC1	x	1	7	x	51	x	-11	2
CCCn1c(NC(=O)c2ccccc2)nc(Cc2ccccc2)c1Cc1ccccc1	-7	x	x	x	x	x	x	x
Cc1nc2ccccc2cc1OCc1ccccc1	3	-6	1	1	73*	-1	70*	66
CCOC(=O)C(=O)N/N=C/c1ccc(F)cc1	-3	-4	0	-1	-22	0	x	x
CCCC(c1nnnn1CC(=O)OCC)N(Cc1cc2ccc(C)cc2[nH]c1=O)C1CCCC1 (configuration not stated)	-1	2	-3	-3	12	0	x	x
SMILES	Rev-erbA mod	PKA-R1A activ	PKA-R2B act	PG9 Ab binder	NR2E3 ag-1	NR2E3 ag-2	NR2E3 ag conf	VP16 counter
C[C@H]1[C@@H](C(=O)N2CCCC2)Cc2nc3ccccc3nc2C[C@@H]1c1ccccc1	0	x	x	x	x	x	x	x
CC(C)[C@H](NC(=O)c1ccccc1)C(=O)N1CCC[C@H]1C(=O)NCCc1ccccc1Cl	-8	x	x	2	x	x	x	x
Nc1nc(-c2ccccn2)nc(N)c1Cc1ccc(Cl)cc1Cl	-1	-8	-10	0	91*	3	100*	49
CC(=O)C1(C(=O)N2CCOCC2)CC(c2ccccc2C(F)(F)F)=NO1 (configuration not stated)	4	x	x	x	x	x	x	x
COc1cccc(N2CCN(c3ncnc4c3[nH]c3ccc(F)cc34)CC2C)c1 (configuration not stated)	-4	-5	-9	1	109*	1	101*	100*
COC(=O)C1CN(Cc2ccc(F)cc2)CCS(=O)(=O)N1Cc1cn(Cc2ccc(Cl)cc2)nn1 (configuration not stated)	1	x	x	x	x	x	x	x
COc1cc2c(cc1OC)C(Cc1ccc(O)cc1)NCC2 (configuration not stated)	-2	5	-5	0	-5	-1	x	x
COc1ccc(C)cc1NC(=O)c1ccccc1NS(=O)(=O)c1ccc(Cl)s1	3	-3	-4	0	101*	3	99*	90*
CCC(CC)C(=O)Nc1cccc(C(=O)NCc2ccco2)c1	0	1	-9	1	-10	0	x	x
COc1ccc(OC)c(S(=O)(=O)N2CCCCC2C(=O)N2CCN(c3ccccc3F)CC2)c1 (configuration not stated)	3	x	x	x	x	x	x	x
O=C(NC(Nc1nc2ccc([N+](=O)[O-])cc2s1)(C(F)(F)F)C(F)(F)F)c1cccnc1	3	1	-9	0	101*	0	98*	89*
COC(=O)Cc1nnn2c1[C@@H](C)[C@@H](c1ccccc1Br)O[C@@H](C)C2	-4	x	x	0	x	x	x	x
COc1cc2c(oc(=O)c3cc(C)cc(OC)c32)c2c(C3OC(C)C(O)C(C)(O)C3O)ccc(O)c12 (configuration not stated)	-22	-8	-1	-4	54	x	71*	56
